Screening data as filed in PubChem.
NR2E3 ag-1 – inhibitors of NR2E3-RetCOR corepressor binding, primary screen, NR2E3 agonist project, biochemical, TR-FRET, GST-NR2E3, biotin-RetCOR. Photoreceptor-specific nuclear receptor (Homo sapiens), Q9Y5X4. 1536-well. inhibition of corepressor binding, % at 4.78 µM. 0.12% of 320,000 active. AID 2300, 2010;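 active = percent inhibition above the cutoff of mean plus 3 SD of all tested compounds, set per screening campaign, cut at about 20% in these data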;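 note: 0% = DMSO wells and 100% = biotin wells as full block of FRET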
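Material: NR2E3–RetCOR corepressor complex / Amount: 1.35 nM GST-NR2E3 / Medium: Tris pH 7.5 / Compound: single nominal compound dose of 4.8 µM / Incubation: 5 h at 4 °C / Technique: TR-FRET, Eu(K)-anti-GST donor, streptavidin-D2 acceptor, ex 340, em 617/671 nm / Read-out basis: percent loss of FRET ratio relative to control wells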
NR1D1 modulator – modulators of Rev-erb alpha DNA binding, primary screen, biochemical, FITC-DNA, fluorescence polarization, uHTS; 0.79% of 370,000 active; Nuclear receptor subfamily 1 group D member 1 (Homo sapiens), P20393; Rev-erbα–FITC-DNA binding, 90 min; activity, % at 10 µM;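 active = activity above about 14%, limit read from the data; passing the limit was not always enough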;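 note: 0% = DMSO wells with 35 nM protein and 100% = DMSO wells with 750 nM protein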
Target sequence (P20393 whole entry, looked up): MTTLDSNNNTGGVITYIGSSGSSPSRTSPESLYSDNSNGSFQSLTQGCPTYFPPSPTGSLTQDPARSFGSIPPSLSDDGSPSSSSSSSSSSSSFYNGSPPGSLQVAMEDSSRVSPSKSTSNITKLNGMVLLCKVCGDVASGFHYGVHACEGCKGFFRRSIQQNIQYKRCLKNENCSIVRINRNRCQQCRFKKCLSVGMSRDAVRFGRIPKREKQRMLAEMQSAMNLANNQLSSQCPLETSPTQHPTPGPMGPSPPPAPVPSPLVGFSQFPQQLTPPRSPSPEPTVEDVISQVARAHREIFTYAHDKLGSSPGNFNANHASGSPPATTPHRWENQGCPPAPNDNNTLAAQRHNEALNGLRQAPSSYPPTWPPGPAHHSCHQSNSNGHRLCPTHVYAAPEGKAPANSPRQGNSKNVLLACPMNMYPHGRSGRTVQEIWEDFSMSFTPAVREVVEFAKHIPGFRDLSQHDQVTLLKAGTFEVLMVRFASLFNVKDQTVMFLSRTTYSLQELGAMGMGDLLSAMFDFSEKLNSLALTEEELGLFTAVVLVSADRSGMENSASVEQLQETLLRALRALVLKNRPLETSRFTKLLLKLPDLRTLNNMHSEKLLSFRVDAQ
NR2E3 ag-2 – NR2E3 agonists in two-hybrid cells, primary screen, cell-based, luminescence, CHO-S, Gal4-NCOR/VP16-NR2E3 | 0.35% of 360,000 active | luciferase | Photoreceptor-specific nuclear receptor (Homo sapiens), Q9Y5X4 | inhibition of corepressor binding, % at 3.98 µM;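 active = inhibition above the mean of all tested compounds plus 3 SD, cut at about 70% in these data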;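 note: 0% = DMSO with NR2E3 transfected cells and 100% = cells lacking NR2E3 construct; higher means lower luciferase signal from less NR2E3 corepressor binding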
PG9 binder – binders of HIV-1 gp120 antibody PG9, primary screen, biochemical, TR-FRET. HIV-1 gp120 / PG9 antibody interaction. TR-FRET gp120-PG9 antibody binding. inhibition, % at 6.7 µM. 0.43% of 360,000 active; in the data active = inhibition above about 8.5%
NR2E3 ag confirm – NR2E3 agonist confirmation in cells, cell-based, luminescence, CHO-S two-hybrid | shares compounds with NR2E3 ag-2 | CHO-S mammalian two-hybrid NR2E3-NCOR, luciferase luminescence | AID 624378, 2012 | 51% of 2,300 active | inhibition, % at 3.98 µM;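 active = average inhibition above a cutoff equal to the mean inhibition of all tested compounds plus one SD, cut at about 70% in these data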;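 note: 0% = DMSO in NR2E3 cells and 100% = DMSO in cells lacking NR2E3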
VP16 counter – GAL4-VP16 reporter modulators, confirmation, counter-screen for NR2E3 agonist project, cell-based, luminescence, CHO-S, high throughput | CHO-S GAL4-VP16 luciferase reporter | shares compounds with NR2E3 ag-2 | 29% of 2,300 active | inhibition, % at 3.98 µM;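 active = mean inhibition above a cutoff equal to the average over all tested compounds plus one standard deviation, cut at about 70% in these data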;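 note: luciferase from a UAS reporter driven by GAL4-VP16 transactivation; 0% = DMSO with VP16-transfected cells and 100% = DMSO with cells lacking VP16; higher means less reporter light so more repression of VP16 activity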
* = called active by the depositor. This is a sample that favours compounds with a hit; in the whole collection about 1.4% have one here.

Screening CN=c1scc(-c2cccs2)n1/N=C/c1ccccc1O returned NR2E3 ag-1 -2, NR1D1 modulator 6, NR2E3 ag-2 95*, PG9 binder -1, NR2E3 ag confirm 90* and VP16 counter 82*.
O=C(Cc1ccc(-c2ccccc2)cc1)NNC(=S)NCc1ccco1 was read as NR2E3 ag-1 1, NR1D1 modulator 2, NR2E3 ag-2 54, PG9 binder -1, NR2E3 ag confirm 89* and VP16 counter 59.
`Cc1ccc(NC(=O)CN(C)C(=O)c2cc3c(s2)CCCCC3)cc1` gave NR2E3 ag-1 6, NR1D1 modulator -4, NR2E3 ag-2 -10 and PG9 binder 3.
Screening Cc1ccccc1N=Nc1c(C)[nH]n(C(N)=S)c1=O returned NR2E3 ag-1 -5, NR1D1 modulator -1, NR2E3 ag-2 58, PG9 binder -5, NR2E3 ag confirm 0 and VP16 counter -7.
Cc1cc(C)cc(NC(=O)c2ccc([N+](=O)[O-])o2)c1 was read as NR1D1 modulator 2, NR2E3 ag-2 84*, PG9 binder 0, NR2E3 ag confirm 51 and VP16 counter 41.
For CC(=O)C1CCC2C3CCC4CC(=O)CCC4(C)C3C(C)(O)CC12C (stereo not drawn) the results were NR1D1 modulator 1, NR2E3 ag-2 -8 and PG9 binder 1.
For CC1=NN(C(N)=S)C(=O)C1N=Nc1c(Cl)cc([N+](=O)[O-])cc1Cl (stereo not drawn) the results were NR2E3 ag-1 -2, NR1D1 modulator 14, NR2E3 ag-2 83*, PG9 binder -4, NR2E3 ag confirm -43 and VP16 counter -77.
COc1ccc(S(=O)(=O)N2CCCCC2)cc1NC(=S)Nc1cccc(Cl)c1C was read as NR2E3 ag-1 -1, NR1D1 modulator 4, NR2E3 ag-2 80*, PG9 binder -1, NR2E3 ag confirm 89* and VP16 counter -22.
`Cc1ccc(S(=O)(=O)N(C(=O)c2ccncc2)c2ccc3oc4c(c3c2)CCCC4)cc1[N+](=O)[O-]` gave NR2E3 ag-1 0, NR1D1 modulator 10, NR2E3 ag-2 -22 and PG9 binder -1.
COc1ccc(NS(=O)(=O)c2ccc(-c3coc(C)n3)cc2)cc1OC was read as NR2E3 ag-1 2, NR1D1 modulator -4, NR2E3 ag-2 108*, PG9 binder -3, NR2E3 ag confirm 99* and VP16 counter 87*.
For COc1ccc(CCNC(=O)/C=C/c2ccc3ccccc3n2)cc1OC the results were NR2E3 ag-1 3, NR1D1 modulator -3, NR2E3 ag-2 48, PG9 binder -3, NR2E3 ag confirm -9 and VP16 counter -15.
O=[N+]([O-])c1ccc(Sc2cccc3cccnc23)c([N+](=O)[O-])c1 was read as NR2E3 ag-1 2, NR1D1 modulator 4, NR2E3 ag-2 78*, PG9 binder 0, NR2E3 ag confirm 12 and VP16 counter -24.
`Cn1c(SCC(=O)Nc2nc3ccccc3s2)nnc1-c1ccccc1` gave NR2E3 ag-1 5, NR1D1 modulator -6, NR2E3 ag-2 17 and PG9 binder 8.
`COC(=O)c1c(C)oc2ccc(N(C(=O)c3ccncc3)S(=O)(=O)c3ccc(C)cc3)cc12` gave NR2E3 ag-1 -1, NR2E3 ag-2 85*, NR2E3 ag confirm 95* and VP16 counter 83*.
`CCOC(=O)c1cc(-c2ccc(F)cc2)nc2c1c(=O)[nH]c(=O)n2Cc1ccccc1` gave NR2E3 ag-1 2, NR1D1 modulator -9, NR2E3 ag-2 10 and PG9 binder 0.
Screening O=[N+]([O-])c1cc(CN2CCN(c3ccccc3)CC2)c(O)c2ncccc12 returned NR2E3 ag-1 -1, NR1D1 modulator 5, NR2E3 ag-2 83*, PG9 binder -6, NR2E3 ag confirm 74* and VP16 counter 20.
COc1ccc(OC)c(S(=O)(=O)N2CCC(c3cn4ccccc4n3)CC2)c1 was read as NR1D1 modulator 0.
N[C@H](C(=O)N[C@@H](Cc1ccccc1)C(=O)N1CCC2CCN(S(=O)(=O)c3ccccc3)CC21)c1ccccc1 (stereo partly drawn) was read as NR1D1 modulator 13.
For CC1(C)CC(=O)C2=C(C1)c1c(ccc3ccccc13)NC2c1cc([N+](=O)[O-])cc([N+](=O)[O-])c1O (stereo not drawn) the results were NR2E3 ag-1 0, NR1D1 modulator 1, NR2E3 ag-2 57, PG9 binder -2, NR2E3 ag confirm 98* and VP16 counter 61.
Screening CCOc1c(N2CCOCC2)cnn(C)c1=O returned NR1D1 modulator 1.
Oc1ccc2ccccc2c1N=Nc1ccccn1 was read as NR2E3 ag-1 -2, NR1D1 modulator 5, NR2E3 ag-2 -18 and PG9 binder -6.
`CC(=O)Nc1ccc(S(=O)(=O)NCCSCc2c(Cl)cccc2Cl)cc1` gave NR2E3 ag-1 1, NR1D1 modulator -4, NR2E3 ag-2 62, PG9 binder 1, NR2E3 ag confirm 71* and VP16 counter 58.
`CCCCNC(=O)C[C@@H]1C[C@@]2(C(=O)OC)CCCCC=C2N(Cc2ccccc2)C1=O` gave NR1D1 modulator 0, NR2E3 ag-2 -18 and PG9 binder 2.
O=C(Nc1ccc(OCC(F)(F)C(F)F)c(C(F)(F)F)c1)c1ccc(Cl)cc1 was read as NR2E3 ag-1 -2, NR1D1 modulator 0, NR2E3 ag-2 90*, PG9 binder 0, NR2E3 ag confirm 12 and VP16 counter 48.
CC(Sc1nc(N)cc(=O)[nH]1)C(=O)Nc1sc2c(c1C#N)CCCC2 (stereo not drawn) was read as NR2E3 ag-1 1, NR1D1 modulator -3, NR2E3 ag-2 51, PG9 binder -1, NR2E3 ag confirm 61 and VP16 counter 61.
Screening Cc1ccc(NS(=O)(=O)c2ccc(-c3coc(C)n3)cc2)c(Br)c1 returned NR2E3 ag-1 -4, NR1D1 modulator 5, NR2E3 ag-2 57, PG9 binder 1, NR2E3 ag confirm 60 and VP16 counter 43.
For O=C(c1cccc(S(=O)(=O)N2CCOCC2)c1)N1CCN(c2ncccn2)CC1 the results were NR1D1 modulator -1, NR2E3 ag-2 -6 and PG9 binder 0.
